The labels stand for the following.
B1: tRNA (parent)
chain: GUUCCGUUGGCGUAAUGGUAACGCGUCUCCCUCCUAAGGAGAAGACUGCGGGUUCGAGUCCCGUACGGAACG

For 167 variants, yeast fitness results are on record in the RNAGym collection of RNA variant scans (doi:10.1126/science.aae0568).

This sample holds only a part of the variants without activity. Some results are limits rather than exact numbers.

The data set covers variants of B1. Put plainly: yeast fitness relative to wild type (ratio to wild type); higher = fitter; tRNA-Arg(CCU), competitive growth, 37 C, YPD. The gist of the method: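 Variants of the tRNA-Arg(CCU) gene were chemically synthesised with a 3% per-site mutation rate across 69 sites and placed at the native genomic locus in Saccharomyces cerevisiae. Six parallel replicates of the pooled strains were competed in YPD at 37°C for 24 hours, and gene amplicons from the start and end populations were read by 100-nucleotide paired-end sequencing. Darwinian fitness relative to wild type was derived from changes in genotype frequencies. Genotypes required ≥ 100 starting reads, and estimates < 0.5 were set to 0.5.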
As to C33U C49G A65C, the yeast fitness turned out to be 0.504.
The same measure for C33U A42G: 0.622; for C33U A42U: 0.729; for C33U C34G C62A: at most 0.5.
The same measure for C34A U64A: 0.783.
The same measure for C34A C46U C61G: at most 0.5; for C33G G38C C55A A65U: 0.665.
Regarding C33G G41C C61G A65U, the yeast fitness was at most 0.5.
The same measure for C33G G51A C55A: at most 0.5.
Under C33U A40C A45C C60G A65C stands at most 0.5; under C34A A42U, 0.618; under C34A A42C, 0.818.
The same measure for C33G G67A A69C: at most 0.5; for C34A A36G A65C G68C: at most 0.5; for C34A A36U G52A C60A: at most 0.5.
In the case of C33U A57U U59C, the yeast fitness worked out at 0.601.
With C34G A42U C61U, the yeast fitness is at most 0.5.
The same measure for C34A G68A: 0.647; for C33G G39C A69C: at most 0.5; for C33U U53A G58C: at most 0.5.
Under C34G A43C G50C stands at most 0.5.
Under C34G A40G G41U C46G A57U C61U stands at most 0.5; under C33G C34A A43G C61U A65C, at most 0.5; under C33G G39C C55U, 0.515.
On to C33G C34G U35C C46U, for which the yeast fitness is at most 0.5.
The same measure for C33U C49A G58C A69U: 0.52; for C34A U53A G67A: at most 0.5.
Under C33G A69U stands 0.764; under C33G G38C, 0.548; under C33G U47G C66U, 0.56.
Under C33G A69C A70U stands 0.611; under C34G A37C G63A, at most 0.5.
Take C33U A40U C66U: the yeast fitness is at most 0.5.
Turning to C34G A57G A65G C66U, the yeast fitness is 0.58.
Under C33G G41C A43C G67C stands at most 0.5; under C34A C46U U47A U59G, at most 0.5; under C33G G41C, 0.58.
C34A C61G: the yeast fitness was at most 0.5.
The same measure for C33G G41C G56C G58A G63C A65U: 0.587; for C33U G39A A57G: at most 0.5; for C34A G44C: 0.574.
Under C34A A37G C61A stands at most 0.5; under C33U A36G, 0.662; under C33G C49A, 0.628.
Under C33U U59A A70G stands at most 0.5; under C34A G63A, 0.621; under C33U C61U, 0.734.
Regarding C33G C60U A69U, the yeast fitness was at most 0.5.
Turning to C33U G41C C55A A69C, the yeast fitness is at most 0.5.
The same measure for C34A U59C: 0.728; for C33G U47A U64G: 0.77; for C34G A42G G44C C66A: at most 0.5.
Under C33U A42C A65G stands 0.58; under C34G A40U A43C C49G G50A C60U, at most 0.5; under C33U U64G A70C, 0.555.
Under C34A A40C A42U A65U G67A stands at most 0.5; under C34A A36G, 0.741; under C34A A36C, 0.511.
Regarding C34A A36U, the yeast fitness turned out to be 0.518.
Consider C34G A43U C49A, for which the yeast fitness turned out to be 0.737.
Under C33U A45C stands 0.703.
Under C34A C49U G51C C61U stands at most 0.5; under C33G G56C, 0.679.
The same measure for C33U A37U G51C A65U: 0.584.
In the case of C33G G63C, the yeast fitness is at most 0.5.
Under C33U U47C A57G stands at most 0.5; under C33U A40C A45C, 0.561.
Under C34G A45C A57C stands 0.514; under C34A C49U G50C G58A, 0.869; under C33G C34U U53C C61U, at most 0.5.
Regarding C33G G41C A43C C61U C66U, the yeast fitness was at most 0.5.
Under C33G C46U C60U stands at most 0.5.
Take C34A A40G C66U: the yeast fitness was at most 0.5.
In the case of C33G U47C G52C C61U, the yeast fitness is at most 0.5.
The same measure for C34G A65U C66A: at most 0.5.
With C33U G44A A65G, the yeast fitness was determined as 0.606.
Under C34G A65G stands 0.765; under C34G A65C, 0.65.
The same measure for C34G A65U: 0.581; for C33U G56A: 0.682; for C33U A69U: 0.788.
Turning to C33U G67C, the yeast fitness stood at 0.839.
The same measure for C33U G67A: 0.776.
As to C34A A37U, the yeast fitness was 0.741.
Under C34G A43C stands 0.594; under C34G A43U, 0.625.
On to C33U C49U A69U, for which the yeast fitness is 0.564.
The same measure for C33G C62G: 0.597; for C33G G56C C62U: at most 0.5; for C34G A42G: 0.716.
Under C33U G41C G68C A69U stands at most 0.5; under C34A A36U C55G C66A, at most 0.5; under C33U A43C C46G, at most 0.5.
The same measure for C34A G41A C46A: at most 0.5; for C34G A40C: 0.636.
C34G A40U: the yeast fitness was found to be 0.596.
In the case of C34A U47A C61G, the yeast fitness is at most 0.5.
Under C33U A43G U53C stands at most 0.5.
Take C34A G44C A57U C62U: the yeast fitness was at most 0.5.
Under C34A A43U stands 0.729.
The same measure for C34A A43C: 0.645; for C33U C60U: 0.629; for C33U C60G: 0.607.
Under C33G G68C stands 0.558; under C33G G68A, 0.671; under C33G C34U C55U A65U G68C, at most 0.5.
C34G A37C G44C: the yeast fitness was at most 0.5.
Under C33G G67U G68C A69U stands at most 0.5; under C34A G38C A43U, 0.588; under C33G G52C C61U U64C, at most 0.5.
Consider C33U A36G A45C A57U U59C, for which the yeast fitness was at most 0.5.
Under C33G C34U G68A stands 0.582; under C33U G41C, 0.708; under C33U G41A, 0.721.
Regarding C34G A45G C60U A69U, the yeast fitness was at most 0.5.
Consider C33U A42C C46A, for which the yeast fitness is at most 0.5.
Turning to C33U G51C, the yeast fitness was at most 0.5.
The same measure for C34A U47C G51A A69U: at most 0.5; for C33U C49A: 0.638.
With C33U C49U, the yeast fitness worked out at 0.849.
The same measure for C34A A37G G41A: at most 0.5; for C33G C34U G38C: at most 0.5.
The same measure for C33G G50A: 0.614; for C33G G48A C66G A70C: 0.524.
The same measure for C33U A65G: 0.665; for C33U A42G U59A: at most 0.5; for C33U A42G U59G: 0.504.
Regarding C34A G44C G68A, the yeast fitness was at most 0.5.
The same measure for C33U G39A G63A: at most 0.5; for C34A A42C C60G: at most 0.5; for C34A A57U: 0.529.
The same measure for C33G G56C A70U: 0.727; for C33G G63U U64A: 0.553.
Under C33G G63U U64G stands 0.665; under C34A A42U A43C, 0.629.
For C33U C49U G51C C55U, the yeast fitness was at most 0.5.
Under C34G A42U G68C stands at most 0.5.
The same measure for C34G A37G: 0.725; for C33U A45C C49U: 0.652; for C34A G39A: 0.734.
Under C33U A37U C61U stands at most 0.5; under C34A A42U A69U, at most 0.5; under C34A G38C A43U G68A, at most 0.5.
Consider C33U A37G C49U A57U, for which the yeast fitness was at most 0.5.
The same measure for C33G C60U: at most 0.5; for C33U G44A: 0.652.
The same measure for C34G A42G C66U: 1.03.
C33U A40C C60G: the yeast fitness was at most 0.5.
For C33G G51A U53A G56A G67C, the yeast fitness is at most 0.5.
With C33G C34A A43G C55A, the yeast fitness worked out at 0.635.
Under C34A U35C stands 0.519.
As to C33G G52C C61U, the yeast fitness is 0.566.
For the variant C34G A45C G51A A65U, the yeast fitness was 0.617.
Under C33G C61U G67A stands 0.649.
The same measure for C34G A45U G68C: 0.578; for C34A A70U: 0.924.
As for C33U G50C A70U, the yeast fitness is at most 0.5.
For the variant C34A G44C A70U, the yeast fitness amounted to 0.54.
Regarding C34G A37U C62A, the yeast fitness was at most 0.5.
Under C33U G41C A45C stands 0.621.
With C33G U47A C61A C66U, the yeast fitness is at most 0.5.
Under C34A C49U stands 0.826; under C33U A70G, 0.6; under C33U A43G, 0.672.
The same measure for C33U A42U G68A A70G: 0.534; for C33G U47G A57G A69U: 0.509; for C33G G41A U47A C61U A69U: at most 0.5.
